The values that follow come from ChEMBL document CHEMBL3286172, “Exploring the role of 2-chloro-6-fluoro substitution in 2-alkylthio-6-benzyl-5-alkylpyrimidin-4(3H)-ones: effects in HIV-1-infected cells and in HIV-1 reverse transcriptase enzymes” (J Med Chem, 2014).

In data set [1] the test system is Human immunodeficiency virus 1. The data set can be described thus: Antiviral activity against HIV-1 harboring NNTRI-resistant reverse transcriptase Y181C mutant infected in human MT4 cells assessed as inhibition of virus-induced cytopathic effect by MTT method. It is filed as functional, organism-based. As to conditions: Human immunodeficiency virus 1, MT4. The method, boiled down:
(§1)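 MT-4 lymphoid cells infected with HIV-1 carrying RT K103N, Y181C or Y188L, with a range of drug concentrations present. Viable cells counted by MTT colorimetric assay at day 5 post-infection. […] Highest concentration tested was limited by precipitation in culture medium. Means of at least two experiments.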
Background: Damage to the host cells serves as the signal in cytopathic effect assays.

Data set [2] in a line: Cytotoxicity against human MT4 cells assessed as induction of cell death by MTT method. It is filed as cell-based. The method, boiled down:
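Mock-infected MT-4 cells exposed to a range of drug concentrations. Viability read by MTT colorimetry at day 5. […] Top concentration was limited where compound precipitated in the culture medium. Means of at least two experiments.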

Data set [3] has as its system Human immunodeficiency virus 1. The experiment in a line: Antiviral activity against HIV-1 harboring NNTRI-resistant reverse transcriptase Y188L mutant infected in human MT4 cells assessed as inhibition of virus-induced cytopathic effect by MTT method. As to conditions: Human immunodeficiency virus 1, MT4. Format: functional, organism-based. In outline: as §1
Data set [4] has as its system Human immunodeficiency virus 1. The data set can be described thus: Antiviral activity against HIV-1 harboring NNTRI-resistant reverse transcriptase K103N mutant infected in human MT4 cells assessed as inhibition of virus-induced cytopathic effect by MTT method. As to conditions: Human immunodeficiency virus 1, MT4. Format: functional, organism-based.
The test system of data set [5] is Human immunodeficiency virus type 1 reverse transcriptase (Human immunodeficiency virus 1), Q72547 [K103N].
The target of data set [6] is Human immunodeficiency virus type 1 reverse transcriptase (Human immunodeficiency virus 1) (UniProt Q72547).
The subject of data set [7] is Human immunodeficiency virus type 1 reverse transcriptase (Human immunodeficiency virus 1), Q72547 [L100I].
Data set [8] relates to Human immunodeficiency virus 1. The experiment in a line: Antiviral activity against wild type HIV-1 NL4-3 infected in human MT4 cells assessed as inhibition of virus-induced cytopathic effect by MTT method. It is filed as functional, organism-based. As to conditions: Human immunodeficiency virus 1, NL4-3, MT4. In outline:
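MT-4 lymphoid cells infected with wild-type HIV-1 NL4-3 while exposed to a range of drug concentrations. Viable cells counted by tetrazolium (MTT) colorimetry at day 5 post-infection. Means of at least two experiments.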

Data set [9] in a line: Selectivity index, ratio of CC50 for human MT4 cells to EC50 for wild type HIV-1 NL4-3 infected in human MT4 cells. Format: toxicity, cell-based. As to conditions: read-out: Ratio CC50/EC50. The method, boiled down: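 Ratio of CC50 to EC50, both from MTT readings in MT-4 cells at day 5. CC50 was taken in mock-infected cells and EC50 in cells infected with wild-type NL4-3. Values are means of at least two experiments.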

A word on the EC50: it is the concentration needed to bring the measured effect to its halfway point. By CC50 is commonly meant the concentration that lowers cell viability or growth by half.

As to `O=C1Nc2ccc(Cl)cc2[C@@](C#CC2CC2)(C(F)(F)F)O1` [EFAVIRENZ], the EC50 in data set [1] is 13 nM; in [3], 1970 nM. In [2], the CC50 was above 3000 nM.

`CCCSc1nc(C(C)c2c(F)cccc2Cl)c(CC)c(=O)[nH]1` (racemic): the EC50 in data set [1] is above 3000 nM; in data set [4], above 3000 nM; in data set [8] it was 28 nM; in data set [3], above 3000 nM. Moreover, the CC50 in [2] is above 3000 nM. The ID50 in data set [5] is 2600 nM; in [6], 10 nM; in data set [7] it was 230 nM. The selectivity ratio in data set [9] was above 107.

Turning to `CCC(C)Sc1nc(C(CC)c2c(F)cccc2Cl)c(C)c(=O)[nH]1` (racemic), the EC50 is above 3000 nM in [1], above 3000 nM in data set [4], 54 nM in [8] and above 3000 nM in data set [3]. In [2], the CC50 was above 3000 nM. Besides, the ID50 in [5] stood at 450 nM; in [6], 2 nM; in data set [7], 120 nM. Moreover, the selectivity ratio in data set [9] is above 56.

For the compound `Cc1c(Cc2c(F)cccc2Cl)nc(SC2CCCC2)[nH]c1=O`, the EC50 is above 71000 nM in data set [1], above 71000 nM in data set [4], 180 nM in data set [8] and above 71000 nM in [3]. Further, the CC50 in data set [2] was above 71000 nM. The selectivity ratio in [9] is above 394.

As to `CCCCSc1nc(O)c(C)c(C(C)c2c(F)cccc2F)n1` (racemic), the EC50 in data set [1] is above 3000 nM; in data set [4], above 3000 nM; in data set [8] it was 50 nM; in data set [3] it was above 3000 nM. Further, the CC50 in [2] was above 3000 nM. In addition, the ID50 in data set [5] was found to be 450 nM; in [6], 3 nM; in data set [7], 230 nM. In addition, the selectivity ratio in data set [9] is above 60.

`CCCCSc1nc(C(CC)c2c(F)cccc2F)c(C)c(=O)[nH]1` (racemic): the half-maximal effective concentration (EC50) is above 3000 nM in [1], above 3000 nM in data set [4], 23 nM in [8] and above 3000 nM in [3]. Moreover, in [2], the CC50 was above 3000 nM. In addition, the results for the ID50 in [5], in data set [6] and in data set [7] were 280 nM, 3 nM and 230 nM, respectively. Further, the selectivity ratio in [9] is above 130.

For `CCCSc1nc(C(C)c2c(F)cccc2F)c(CC)c(=O)[nH]1` (racemic), the EC50 in data set [1] is above 3000 nM; in data set [4], above 3000 nM; in data set [8], 240 nM; in [3], above 3000 nM. Also, the CC50 in data set [2] is above 3000 nM. Besides, the ID50 was found to be 430 nM in [5], 3 nM in data set [6] and 270 nM in [7]. For the same compound, the selectivity ratio in [9] is above 12.

As for `Cc1c([C@@H](C)c2c(F)cccc2Cl)nc(SC(C)C)[nH]c1=O`, the EC50 in data set [1] was above 36900 nM; in [4] it was above 36900 nM; in data set [8] it was 220 nM; in [3] it was above 36900 nM. Also, in data set [2], the CC50 was above 36900 nM.

`Cc1c(C(C)c2c(F)cccc2F)nc(SC(C)C)[nH]c1=O` (racemic): the CC50 in data set [2] was above 3000 nM. For the same compound, in [9], the selectivity ratio was above 3000.

Take `CCC(c1nc(SC2CCCC2)[nH]c(=O)c1C)c1c(F)cccc1Cl` (racemic): the EC50 in data set [1] was above 3000 nM; in data set [4], above 3000 nM; in data set [8] it was 580 nM; in data set [3], above 3000 nM. Also, the 50% cytotoxic concentration (CC50) in data set [2] was above 3000 nM. Also, the figures for the ID50 in data set [5], in [6] and in data set [7] were 340 nM, 4 nM and 68 nM, respectively. For the same compound, the selectivity ratio in [9] is above 5.

In the case of `Cc1ccnc2c1NC(=O)c1cccnc1N2C1CC1` [NEVIRAPINE], the concentration giving a half-maximal response (EC50) in data set [1] and in [3] was above 7000 nM in each case. Also, the CC50 in [2] is above 7000 nM.

For `CCCCSc1nc(C(CC)c2c(F)cccc2Cl)c(C)c(=O)[nH]1` (racemic), the EC50 in data set [1] is above 3000 nM; in [4], above 3000 nM; in data set [8] it was 110 nM; in [3] it was above 3000 nM. For the same compound, the CC50 in [2] was above 3000 nM. Besides, the ID50 in data set [5] turned out to be 1000 nM; in data set [6], 3 nM; in [7] it was 260 nM. In data set [9], the selectivity ratio was above 27.

On to `Cc1c([C@H](C)c2c(F)cccc2Cl)nc(SC(C)C)[nH]c1=O`, for which the EC50 in data set [1] amounted to 150 nM; in [4], 10 nM; in data set [8], 0.03 nM; in [3], 350 nM. For the same compound, the CC50 in data set [2] is above 23500 nM.

`CCc1c(C(C)c2c(F)cccc2F)nc(SC(C)C)[nH]c1=O` (racemic): the EC50 in data set [1] is above 3000 nM; in data set [4] it was above 3000 nM; in [8], 89 nM; in data set [3], above 3000 nM. The CC50 in data set [2] is above 3000 nM. The values for the ID50 in [5], in data set [6] and in data set [7] were 830 nM, 12 nM and 27200 nM, respectively. In data set [9], the selectivity ratio is above 34.

Consider `CCCSc1nc(C(C)c2c(F)cccc2F)c(C)c(=O)[nH]1` (racemic), for which the EC50 in data set [1] is above 3000 nM; in data set [4], above 3000 nM; in data set [8] it was 28 nM; in [3], above 3000 nM. Besides, the CC50 in data set [2] is above 3000 nM. Further, the values for the ID50 in data set [5], in data set [6] and in data set [7] were 380 nM, 1 nM and 230 nM, respectively. In addition, the selectivity ratio in data set [9] is above 107.

Take `CCc1c(C(C)c2c(F)cccc2Cl)nc(SC2CCCC2)[nH]c1=O` (racemic): the EC50 in data set [1], in data set [4], in data set [8] and in data set [3] was above 3000 nM throughout. For the same compound, in [2], the CC50 was above 3000 nM. Further, the ID50 in data set [5] is 1800 nM; in data set [6], 24 nM; in [7] it was 530 nM.

`CCC(c1nc(SC(C)C)[nH]c(=O)c1C)c1c(F)cccc1Cl` (racemic): the EC50 was above 3000 nM in data set [1], above 3000 nM in data set [4], 84 nM in data set [8] and above 3000 nM in [3]. Besides, in data set [2], the CC50 is above 3000 nM. For the same compound, the ID50 in [5] came to 420 nM; in data set [6], 6 nM; in data set [7] it was 120 nM. Besides, the selectivity ratio in [9] is above 36.

With `Cc1c([C@@H](C)c2c(F)cccc2F)nc(SC2CCCC2)[nH]c1=O`, the pID50 in [6] turned out to be 6.

`CCc1c(C(C)c2c(F)cccc2Cl)nc(SC(C)CC)[nH]c1=O` (racemic): the EC50 was above 3000 nM in data set [1], above 3000 nM in data set [4], 270 nM in data set [8] and above 3000 nM in [3]. Further, the cytotoxic concentration (CC50) in data set [2] is above 3000 nM. Also, the ID50 is 2400 nM in data set [5], 8 nM in data set [6] and 400 nM in [7]. Further, the selectivity ratio in [9] was above 11.

Regarding `CCc1c(C(C)c2c(F)cccc2F)nc(SC(C)CC)[nH]c1=O` (racemic), the EC50 is above 3000 nM in data set [1], above 3000 nM in [4], 140 nM in data set [8] and above 3000 nM in [3]. The CC50 in [2] is above 3000 nM. The ID50 was found to be 450 nM in [5], 11 nM in data set [6] and 110 nM in data set [7]. Moreover, the selectivity ratio in data set [9] was above 21.

As for `CCC(C)Sc1nc(C(C)c2c(F)cccc2Cl)c(C)c(=O)[nH]1` (racemic), the EC50 in data set [1] was 390 nM; in [4], 320 nM; in [8], 0.3 nM; in data set [3], above 1500 nM. Moreover, the CC50 in data set [2] is above 1500 nM.

Regarding `CCc1c(C(C)c2c(F)cccc2Cl)nc(SC(C)C)[nH]c1=O` (racemic), the EC50 in data set [1] was above 3000 nM; in [4] it was above 3000 nM; in [8] it was 960 nM; in data set [3] it was above 3000 nM. Besides, the CC50 in [2] was above 3000 nM. The results for the ID50 in data set [5], in data set [6] and in data set [7] were 2600 nM, 48 nM and 1100 nM, respectively. Besides, the selectivity ratio in [9] was above 3.

Regarding `Cc1c(C(C)c2c(F)cccc2Cl)nc(SC(C)C)[nH]c1=O` (racemic), the EC50 was 250 nM in data set [1], 140 nM in data set [4], 0.04 nM in [8] and 3400 nM in [3]. Also, in [2], the CC50 was above 15000 nM.

`CCCCSc1nc(C(C)c2c(F)cccc2Cl)c(CC)c(=O)[nH]1` (racemic): the EC50 in data set [1] was above 3000 nM; in data set [4], above 3000 nM; in [8] it was 64 nM; in data set [3], above 3000 nM. Also, the CC50 in data set [2] is above 3000 nM. Also, the ID50 in data set [5] came to 2300 nM; in data set [6], 22 nM; in data set [7], 330 nM. Further, the selectivity ratio in [9] was above 47.

Compound `Cc1c([C@H](C)c2c(F)cccc2F)nc(SC2CCCC2)[nH]c1=O` showed a pID50 in data set [6] of 8.1.
